“And” between values parts separate entries of the source, which are not always exact repeats. Equal entries are not always repeated. Structures can show the parent of a compound that is named as a salt. Where two headings read alike, the source gives them in different places.
What was measured:
[1] = type: in vivo, human; details: for Cmax / Cmin / AUC(0-t): plasma; for Cl/F: dose/AUC0–12
[2] = Umbilical cord blood and maternal plasma concentrations at delivery; type: in vivo, human; details: 15 patients, detection limit 0.039 μg/mL; for Detected in maternal plasma samples: number of samples at delivery; for Detected in cord plasma samples: number of samples
[3] = Clinical and laboratory safety monitoring of mothers and infants; type: in vivo, human
[4] = Stability in stored plasma; type: in vitro ADME; details: plasma stored at −20°C
In short: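 Human plasma from study participants, stored at −20°C. Test compound and its metabolite were quantified together by reversed-phase HPLC-UV after acetonitrile protein precipitation. Supernatant was injected onto a C-18 column and eluted isocratically with 10mM potassium phosphate pH 4.2:ACN (62:38 v/v) at 1.2 mL/min. Detection was at 206 nm, with a detection limit of 0.039 μg/mL. Validation QC samples spanned multiple concentrations.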

[5] = tested on: HIV; details: cited from earlier work
[6] = cited from earlier work
[7] = cited from earlier work; remark: listed apart in the source
[8] = 1875mg BID 3rd trimester vs 1250mg BID postpartum, (90% CI)
[9] = 3rd trimester, nelfinavir 1875mg BID, median (IQR), n = 18
[10] = postpartum, nelfinavir 1250mg BID, median (IQR), n=16
[11] = 1875mg BID 3rd trimester vs 1250mg BID postpartum, (90% CI), listed as Nelfinavir

## Cc1c(O)cccc1C(=O)N[C@@H](CSc1ccccc1)[C@H](O)CN1C[C@H]2CCCC[C@H]2C[C@H]1C(=O)NC(C)(C)CO [M8, hydroxyl-tert-butylamide]
[1]; [8]
  Cmin geometric mean ratio 3rd trimester/postpartum: 0.78 (0.40–1.26)
[1]; [9]
  M8/NFV AUC ratio: 0.11 (0.08–0.22)
  Cmax: 0.66 (0.48–1.12) μg/mL
  Cmin: 0.11 (0.05–0.15) μg/mL
[1]; [10]
  Cmax: 1.20 (1.07–1.71) μg/mL
  Cmin: 0.14 (0.04–0.21) μg/mL
  M8/NFV AUC ratio: 0.30 (0.17–0.35)
[2]
  Detected in maternal plasma samples: 10
  Detected in cord plasma samples: 3

## Cc1c(O)cccc1C(=O)N[C@@H](CSc1ccccc1)[C@H](O)CN1C[C@H]2CCCC[C@H]2C[C@H]1C(=O)NC(C)(C)C [NFV, Nelfinavir mesylate]
[1]; [8]
  AUC0–12 geometric mean ratio 3rd trimester/postpartum: 0.98 (0.71–1.35)
  Cl/F geometric mean ratio 3rd trimester/postpartum: 1.54 (1.12–2.11)
  Cmax geometric mean ratio 3rd trimester/postpartum: 1.06 (0.85–1.34)
  Cmin geometric mean ratio 3rd trimester/postpartum: 0.90 (0.71–1.16)
[1]; [11]
  AUC0–12 geometric mean ratio 3rd trimester/postpartum: 0.98
  Cl/F geometric mean ratio 3rd trimester/postpartum: 1.54
[1]; 3rd trimester, 1875 mg twice daily, 15 of 18
  Participants with AUC0–12 above target (18.5 μg h/mL): 83%
[1]; [9]
  Cl/F: 54.9 (40.4–68.9) L/h
  Cmin: 0.47 (0.35–1.33) μg/mL
[1]; female, human, 1250 mg
  AUC(0-t): 33500 ng·h/mL and 58.9 µM·h
  Cmax: 5000 ng/mL
[1]; female, human, 1875 mg
  AUC(0-t): 34200 ng·h/mL and 60.2 µM·h
[1]; number of pregnant patients
  Patients with increased Cl/F during 3rd trimester compared to the postpartum period: 11 out of 18
[1]; [10]
  Cmin: 0.52 (0.22–0.80) μg/mL
  Cl/F: 37.4 (28.7–43.7) L/h
[1]; postpartum, 1250mg twice daily, 14 of 16
  Participants with AUC0–12 above target (18.5 μg h/mL): 88%
[2]
  Detected in maternal plasma samples: 13 out of 15
  Detected in cord plasma samples: 10 out of 15
[3]; 18 patients
  Grade 3–4 adverse events treatment-related: none were determined to be treatment-related
[3]; increased dose 1875 mg twice daily in third trimester
  Safety concerns: No major safety concerns were noted
[4]
  Stability in plasma: stable
[5]
  Activity against HIV: moderately potent activity
[6]; in vivo, 1250 mg
  Subjects meeting the AUC target during the 3rd trimester: 56%
[6]; in vivo
  Placental crossing: crossed the placenta poorly
[6]; non-pregnant historical controls
  10th percentile AUC0–12 (target AUC): 18500 ng·h/mL

## CC(C)CN(C[C@@H](O)[C@H](Cc1ccccc1)NC(=O)O[C@H]1CO[C@H]2OCC[C@H]21)S(=O)(=O)c1ccc(N)cc1 [darunavir]
[7]; standard dosing
  AUC and Cmax in pregnancy: substantially decreased

## Cc1cc(C#N)cc(C)c1Oc1nc(Nc2ccc(C#N)cc2)nc(N)c1Br [etravirine]
[7]
  Exposure during pregnancy: increased

Source: article PMC6368469 (Journal of clinical pharmacology, 2018)
